Measured values as given in article PMC1557817 (Nucleic Acids Research, 2006).
Read-outs that look alike come from different tables or passages of the source. Blank lines part the entries; values can stand above or below the molecule they belong to.

Experiments:
[1] = molecular target: truncated human eRF3 (amino acids 139-637), C-terminal hexahistidine (human) (UniProt P15170); experiment: ITC
[2] = molecular target: truncated human eRF3 (amino acids 139-637), C-terminal hexahistidine (human) (UniProt P15170); experiment: ITC; remark: listed apart in the source
human eRF3 = human eRF3 (Homo sapiens, UniProt P15170); experiment: ITC binding of ligands to eRF3
Procedure, shortened: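 Run at 25°C in phosphate buffer pH 7.5 (25 mM K2HPO4, 0.1 M KCl, 10% glycerol, 1 mM DTT), MgCl2 0–10 mM. Cell: 6–15 μM His-tagged human eRF3 (aa 139–637), alone or with full-length eRF1, both E. coli-expressed. Syringe: ligand at 50–300 μM, 10 μl injections. Dilution heat subtracted; one-set-of-sites fit gave Ka and ΔH; ΔG and ΔS calculated; 2–4 repeats.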

prokaryotic RF3 = conditions: 5 mM Mg^2+ ref 28; cited from earlier work
S.pombe eRF3 = conditions: 2.0–2.5 mM Mg^2+ ref 24; cited from earlier work
eRF1•eRF3 = eRF1•eRF3 (Homo sapiens, UniProt P15170); experiment: ITC binding of guanine nucleotides to the eRF1•eRF3 complex
eRF1•eRF3•GDP = eRF1•eRF3•GDP (Homo sapiens, UniProt P15170); experiment: Displacement ITC: eRF1•eRF3 saturated with GDP titrated with GTP; conditions: Tris buffer, 2 mM Mg^2+, competitive ligand binding model
Procedure, shortened: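 Proteins: human eRF1 and truncated human eRF3 (aa 139–637), both with a C-terminal His6 tag, expressed in E. coli, purified by Ni-NTA then anion exchange, and dialysed into assay buffer. Method: eRF1•eRF3 in the cell was saturated with one HPLC-purified nucleotide, then titrated with 10 μl aliquots of the other. K2 = Kapp(1 + K1[L1]). Run at 25°C, pH 7.5; dilution heats subtracted; 2–4 runs.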

eRF3•GDP = eRF3•GDP (Homo sapiens, UniProt P15170); experiment: ITC binding of ligands to the eRF3•GDP complex; conditions: absence of eRF1

- dHobs (observed, not corrected for protonation) [1]: -13.5 kcal/mol
- dHobs (observed, not corrected for protonation) [2]: -19.2 kcal/mol
- stoichiometry N [2]: 0.47
Molecule: human eRF1 (wild-type), C-terminal hexahistidine (from UniProt P62495 1-437) (natural protein)

- fold increase of Kd at 2 mM Mg^2+ versus absence of Mg^2+ (human eRF3; both phosphate and Tris buffers): 1.7 fold
Molecule: Nc1nc2c(ncn2[C@@H]2O[C@H](COP(=O)(O)OP(=O)(O)O)[C@@H](O)[C@H]2O)c(=O)[nH]1 [GDP]
- Kd (prokaryotic RF3): 5.5 nM
- affinity of GDP for yeast eRF3 (in words) (S.pombe eRF3): lost

- constant of GTP binding relative to that of GDP binding (eRF1•eRF3; 2.0 mM Mg^2+): four times higher
- fold increase of GTP affinity by Mg^2+ (eRF1•eRF3; physiological Mg^2+ versus absence of Mg^2+): 6 fold
- GTP binding constant (eRF1•eRF3•GDP): 1.8e+06 M⁻¹
- GTP binding to eRF3•GDP (in words) (eRF3•GDP): no binding was detected
Molecule: Nc1nc2c(ncn2[C@@H]2O[C@H](COP(=O)(O)OP(=O)(O)OP(=O)(O)O)[C@@H](O)[C@H]2O)c(=O)[nH]1 [GTP]
- GTP binding to eRF3 (in words) (human eRF3; phosphate or Tris, absence and presence of 2 mM Mg^2+): failed to reveal any measurable GTP binding
- GTP binding, direct titration (in words) (eRF1•eRF3; Tris buffer): signal is too low to be measured directly
